# Experimental data reported in ChEMBL document CHEMBL1145212, “Fluorinated diaryl sulfides as serotonin transporter ligands: synthesis, structure-activity relationship study, and in vivo evaluation of fluorine-18-labeled compounds as PET imaging agents” (J Med Chem, 2005).
# Tests used:
# [1] = target: Sodium-dependent serotonin transporter (Rattus norvegicus) (UniProt P31652); experiment: Specific binding of [18F]AFA in rat frontal cortex after citalopram treatment; n=3; type: functional, tissue-based; details: tested as the 18F-labelled form
# How it was run: (§1)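 Rats, three per group, were pretreated iv with blocker at 2 mg/kg in saline, or with saline as control, 10–15 min before tail-vein F-18 radioligand (about 20 µCi). Killed at 60 min and regional %ID/g determined. Specific binding = (region activity − cerebellum activity)/cerebellum activity; mean ± SD.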
# [2] = species: Rattus norvegicus; experiment: Regional uptake of [18F]AFA in cerebellum of rat pretreated with compound GBR-12935; n=3; type: functional, organism-based; details: tested as the 18F-labelled form
# How it was run: (§2)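 Male Sprague-Dawley rats, three per group, received blocker (2 mg/kg iv in saline) or saline only (controls) 10–15 min before about 20 µCi of tail-vein F-18 radioligand. Killed 60 min after tracer. Blood and brain regions weighed and gamma-counted. %ID/g was decay- and tail-corrected; mean ± SD.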
# [3] = species: Rattus norvegicus; experiment: Regional uptake of [18F]AFP in thalamus of rat pretreated with compound 7f; n=3; details: tested as the 18F-labelled form
# [4] = target: Sodium-dependent serotonin transporter (Rattus norvegicus) (UniProt P31652); experiment: Specific binding of [18F]AFA in rat frontal cortex after nisoxetine treatment; n=3; type: functional, tissue-based; details: tested as the 18F-labelled form; how it was run: as §1
# [5] = target: Sodium-dependent serotonin transporter (Rattus norvegicus) (UniProt P31652); experiment: Specific binding of [18F]AFA in rat hypothalamus after GBR-12935 treatment; n=3; type: functional, tissue-based; details: tested as the 18F-labelled form; how it was run: as §1
# [6] = target: Sodium-dependent serotonin transporter (Rattus norvegicus) (UniProt P31652); experiment: Specific binding of [18F]AFA in rat hippocampus after nisoxetine treatment; n=3; type: functional, tissue-based; details: tested as the 18F-labelled form; how it was run: as §1
# [7] = target: Sodium-dependent serotonin transporter (Rattus norvegicus) (UniProt P31652); experiment: Specific binding of [18F]-AFA in rat striatum after citalopram treatment; n=3; type: functional, tissue-based; details: tested as the 18F-labelled form; how it was run: as §1
# [8] = species: Rattus norvegicus; experiment: Regional uptake of [18F]AFA in frontal cortex of rat pretreated with compound nisoxetine; n=3; type: functional, organism-based; details: tested as the 18F-labelled form; how it was run: as §2
# [9] = species: Rattus norvegicus; experiment: Regional uptake of [18F]-AFA in hypothalamus of rat pretreated with compound nisoxetine; n=3; type: functional, organism-based; details: tested as the 18F-labelled form; how it was run: as §2
# [10] = species: Rattus norvegicus; experiment: Regional uptake of [18F]AFA in hippocampus of rat pretreated with compound citalopram; n=3; type: functional, organism-based; details: tested as the 18F-labelled form; how it was run: as §2
# [11] = target: Sodium-dependent serotonin transporter (Rattus norvegicus) (UniProt P31652); experiment: Specific binding of [18F]-AFA in rat striatum after nisoxetine treatment; n=3; type: functional, tissue-based; details: tested as the 18F-labelled form; how it was run: as §1
# [12] = species: Rattus norvegicus; experiment: Regional uptake of [18F]AFA in frontal cortex of rat pretreated with compound citalopram; n=3; type: functional, organism-based; details: tested as the 18F-labelled form; how it was run: as §2
# [13] = species: Rattus norvegicus; experiment: Regional uptake of [18F]-AFA in striatum of rat pretreated with compound GBR-12935; n=3; type: functional, organism-based; details: tested as the 18F-labelled form; how it was run: as §2
# [14] = species: Rattus norvegicus; experiment: Regional uptake of [18F]AFA in thalamus of rat pretreated with compound citalopram; n=3; type: functional, organism-based; details: tested as the 18F-labelled form; how it was run: as §2
# [15] = species: Rattus norvegicus; experiment: Regional uptake of [18F]AFA in cerebellum of rat pretreated with compound citalopram; n=3; type: functional, organism-based; details: tested as the 18F-labelled form; how it was run: as §2
# [16] = target: Sodium-dependent serotonin transporter (Rattus norvegicus) (UniProt P31652); experiment: Specific binding of [18F]AFA in rat striatum after GBR-12935 treatment; n=3; type: functional, tissue-based; details: tested as the 18F-labelled form; how it was run: as §1
# [17] = target: Sodium-dependent serotonin transporter (Homo sapiens, UniProt P31645); experiment: In vitro displacement of [3H]paroxetine from human serotonin transporter expressed in HEK293 cells; type: cell-based
# [18] = species: Rattus norvegicus; experiment: Regional uptake of [18F]AFA in thalamus of rat pretreated with compound nisoxetine; n=3; type: functional, organism-based; details: tested as the 18F-labelled form; how it was run: as §2
# [19] = species: Rattus norvegicus; experiment: Regional uptake of [18F]AFA in striatum of rat pretreated with compound nisoxetine; n=3; type: functional, organism-based; details: tested as the 18F-labelled form; how it was run: as §2
# [20] = species: Rattus norvegicus; experiment: Regional uptake of [18F]AFA in frontal cortex of rat pretreated with compound 7f; n=3; type: functional, organism-based; details: tested as the 18F-labelled form
# [21] = species: Rattus norvegicus; experiment: Regional uptake of [18F]AFA in hypothalamus of rat pretreated with compound citalopram; n=3; type: functional, organism-based; details: tested as the 18F-labelled form; how it was run: as §2
# [22] = species: Rattus norvegicus; experiment: Regional uptake of [18F]AFA in striatum of rat pretreated with compound citalopram; n=3; type: functional, organism-based; details: tested as the 18F-labelled form; how it was run: as §2
# [23] = species: Rattus norvegicus; experiment: Regional uptake of [18F]AFA in hippocampus of rat pretreated with compound nisoxetine; n=3; type: functional, organism-based; details: tested as the 18F-labelled form; how it was run: as §2
# [24] = target: Sodium-dependent serotonin transporter (Rattus norvegicus) (UniProt P31652); experiment: Specific binding of [18F]AFA in rat thalamus after nisoxetine treatment; n=3; type: functional, tissue-based; details: tested as the 18F-labelled form; how it was run: as §1
# [25] = species: Rattus norvegicus; experiment: Regional uptake of [18F]AFA in thalamus of rat pretreated with compound GBR-12935; n=3; type: functional, organism-based; details: tested as the 18F-labelled form; how it was run: as §2
# Sodium-dependent serotonin transporter (Rattus norvegicus), sequence (P31652 whole entry): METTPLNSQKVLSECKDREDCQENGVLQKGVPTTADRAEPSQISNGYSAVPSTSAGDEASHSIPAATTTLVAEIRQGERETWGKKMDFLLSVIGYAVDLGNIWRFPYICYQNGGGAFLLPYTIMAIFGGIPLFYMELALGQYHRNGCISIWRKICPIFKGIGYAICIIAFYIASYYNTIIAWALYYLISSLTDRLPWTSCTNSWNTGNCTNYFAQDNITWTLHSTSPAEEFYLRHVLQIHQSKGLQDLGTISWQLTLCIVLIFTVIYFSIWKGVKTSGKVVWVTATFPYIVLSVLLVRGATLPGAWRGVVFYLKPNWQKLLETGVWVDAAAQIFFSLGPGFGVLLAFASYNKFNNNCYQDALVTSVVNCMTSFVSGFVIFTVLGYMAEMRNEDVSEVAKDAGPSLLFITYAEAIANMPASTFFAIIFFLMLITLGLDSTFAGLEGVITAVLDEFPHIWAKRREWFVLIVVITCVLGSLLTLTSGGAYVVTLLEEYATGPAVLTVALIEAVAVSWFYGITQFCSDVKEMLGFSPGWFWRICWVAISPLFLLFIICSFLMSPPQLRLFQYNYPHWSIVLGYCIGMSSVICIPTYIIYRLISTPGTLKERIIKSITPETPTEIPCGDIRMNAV
# Sodium-dependent serotonin transporter, sequence (P31645 whole entry): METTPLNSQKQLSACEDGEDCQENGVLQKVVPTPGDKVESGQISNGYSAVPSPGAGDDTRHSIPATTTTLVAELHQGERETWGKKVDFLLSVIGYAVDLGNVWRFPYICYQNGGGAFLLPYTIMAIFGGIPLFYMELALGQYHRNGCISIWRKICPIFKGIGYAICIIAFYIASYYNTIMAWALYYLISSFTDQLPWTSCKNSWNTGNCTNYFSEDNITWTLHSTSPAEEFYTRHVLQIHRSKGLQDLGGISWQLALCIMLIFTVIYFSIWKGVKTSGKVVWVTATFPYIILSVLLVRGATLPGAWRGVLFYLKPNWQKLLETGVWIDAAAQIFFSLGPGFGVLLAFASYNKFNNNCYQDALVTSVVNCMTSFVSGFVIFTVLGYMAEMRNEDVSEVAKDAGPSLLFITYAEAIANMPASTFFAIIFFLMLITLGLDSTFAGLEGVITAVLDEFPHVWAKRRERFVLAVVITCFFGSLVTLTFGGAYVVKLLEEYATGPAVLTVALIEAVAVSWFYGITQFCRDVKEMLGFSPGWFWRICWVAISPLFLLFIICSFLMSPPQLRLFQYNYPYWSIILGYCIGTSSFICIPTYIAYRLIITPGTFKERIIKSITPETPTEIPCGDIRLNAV
structure (smiles),measurement,setting,value
CN(C)Cc1ccccc1Sc1ccc(CCCF)cc1N,Specific binding,[1],0.84 %ID/g
same,Uptake,[2],0.09 %ID/g
same,Uptake,[3],0.1 %ID/g
same,Specific binding,[4],0.72 %ID/g
same,Specific binding,[5],0.87 %ID/g
same,Specific binding,[6],1.02 %ID/g
same,Specific binding,[7],0.45 %ID/g
same,Uptake,[8],0.13 %ID/g
same,Uptake,[9],0.15 %ID/g
same,Uptake,[10],0.11 %ID/g
same,Specific binding,[11],0.58 %ID/g
same,Uptake,[12],0.16 %ID/g
same,Uptake,[13],0.17 %ID/g
same,Uptake,[14],0.15 %ID/g
same,Uptake,[15],0.08 %ID/g
same,Specific binding,[16],0.84 %ID/g
same,Ki,[17],3.58 nM
same,Uptake,[18],0.15 %ID/g
same,Uptake,[19],0.13 %ID/g
same,Uptake,[20],0.08 %ID/g
same,Uptake,[21],0.13 %ID/g
same,Uptake,[22],0.12 %ID/g
same,Uptake,[23],0.16 %ID/g
same,Specific binding,[24],0.88 %ID/g
same,Uptake,[25],0.18 %ID/g
